Source: ChEMBL document CHEMBL4627265, “Optimization of 8-oxoadenines with toll-like-receptor 7 and 8 activity” (Bioorg Med Chem Lett, 2020)
Calls of active or inactive are those of the source. The calls are words filed in the database; no cut-off is given here.

Experiments:
Format in all cases: cell-based
[1] = target: T1, Toll-like receptor 8 (Homo sapiens) (UniProt Q9NR97); test: Agonist activity at TLR8 in human PBMC assessed as induction of myeloid dendritic cell maturation by measuring increase in CD80 level at 0.1 uM after 6 hrs by flow cytometry relative to control
T1 sequence (whole entry): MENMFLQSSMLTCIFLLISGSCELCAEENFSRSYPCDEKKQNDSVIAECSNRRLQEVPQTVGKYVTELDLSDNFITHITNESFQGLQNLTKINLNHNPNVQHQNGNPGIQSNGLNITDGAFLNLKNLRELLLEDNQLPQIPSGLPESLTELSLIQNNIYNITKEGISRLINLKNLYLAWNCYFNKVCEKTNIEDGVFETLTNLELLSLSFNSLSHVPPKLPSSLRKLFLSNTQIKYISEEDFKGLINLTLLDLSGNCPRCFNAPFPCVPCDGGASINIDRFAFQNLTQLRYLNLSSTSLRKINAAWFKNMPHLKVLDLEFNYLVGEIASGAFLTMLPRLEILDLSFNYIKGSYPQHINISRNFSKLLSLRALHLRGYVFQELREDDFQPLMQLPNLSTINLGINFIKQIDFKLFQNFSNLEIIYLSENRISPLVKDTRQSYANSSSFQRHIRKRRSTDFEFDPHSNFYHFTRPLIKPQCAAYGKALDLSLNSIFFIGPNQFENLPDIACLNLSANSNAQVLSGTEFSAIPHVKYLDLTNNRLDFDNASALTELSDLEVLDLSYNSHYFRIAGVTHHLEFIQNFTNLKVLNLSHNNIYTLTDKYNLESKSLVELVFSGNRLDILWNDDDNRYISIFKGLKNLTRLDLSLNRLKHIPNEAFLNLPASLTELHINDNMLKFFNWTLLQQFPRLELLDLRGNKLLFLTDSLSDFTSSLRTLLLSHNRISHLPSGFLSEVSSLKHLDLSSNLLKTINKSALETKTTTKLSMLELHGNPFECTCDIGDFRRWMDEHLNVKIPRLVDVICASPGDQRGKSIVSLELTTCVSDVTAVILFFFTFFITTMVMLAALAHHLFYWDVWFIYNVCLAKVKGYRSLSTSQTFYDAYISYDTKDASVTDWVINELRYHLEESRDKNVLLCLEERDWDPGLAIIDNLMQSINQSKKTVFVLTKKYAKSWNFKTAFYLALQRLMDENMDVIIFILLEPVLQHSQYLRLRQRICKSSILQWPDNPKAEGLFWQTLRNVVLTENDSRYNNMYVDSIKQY
Outline: (§1)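 hPBMCs stimulated 6 h at a single 0.1 μM dose; HLA-DR, MHC-I, CD80 and CD86 on mDCs and pDCs measured by flow cytometry, expressed as fold change versus unstimulated cells. Mean ± SD of three independent experiments in three different donors.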

[2] = target: T1, Toll-like receptor 8 (Homo sapiens); test: Agonist activity at TLR8 in human PBMC assessed as induction of myeloid dendritic cell maturation by measuring HLA-DR level at 0.1 uM after 6 hrs by flow cytometry; outline: as §1
[3] = target: T1, Toll-like receptor 8 (Homo sapiens); test: Agonist activity at TLR8 in human PBMC assessed as induction of myeloid dendritic cell maturation by measuring CD86 level at 0.1 uM after 6 hrs by flow cytometry; outline: as §1
Toll-like receptor 7 = target: T2, Toll-like receptor 7 (Homo sapiens, UniProt Q9NYK1); test: Agonist activity at human TLR7 expressed in HEK293 cells assessed as induction of NFKappaB activity after 24 hrs by SEAP reporter gene assay
T2 sequence (Q9NYK1 whole entry): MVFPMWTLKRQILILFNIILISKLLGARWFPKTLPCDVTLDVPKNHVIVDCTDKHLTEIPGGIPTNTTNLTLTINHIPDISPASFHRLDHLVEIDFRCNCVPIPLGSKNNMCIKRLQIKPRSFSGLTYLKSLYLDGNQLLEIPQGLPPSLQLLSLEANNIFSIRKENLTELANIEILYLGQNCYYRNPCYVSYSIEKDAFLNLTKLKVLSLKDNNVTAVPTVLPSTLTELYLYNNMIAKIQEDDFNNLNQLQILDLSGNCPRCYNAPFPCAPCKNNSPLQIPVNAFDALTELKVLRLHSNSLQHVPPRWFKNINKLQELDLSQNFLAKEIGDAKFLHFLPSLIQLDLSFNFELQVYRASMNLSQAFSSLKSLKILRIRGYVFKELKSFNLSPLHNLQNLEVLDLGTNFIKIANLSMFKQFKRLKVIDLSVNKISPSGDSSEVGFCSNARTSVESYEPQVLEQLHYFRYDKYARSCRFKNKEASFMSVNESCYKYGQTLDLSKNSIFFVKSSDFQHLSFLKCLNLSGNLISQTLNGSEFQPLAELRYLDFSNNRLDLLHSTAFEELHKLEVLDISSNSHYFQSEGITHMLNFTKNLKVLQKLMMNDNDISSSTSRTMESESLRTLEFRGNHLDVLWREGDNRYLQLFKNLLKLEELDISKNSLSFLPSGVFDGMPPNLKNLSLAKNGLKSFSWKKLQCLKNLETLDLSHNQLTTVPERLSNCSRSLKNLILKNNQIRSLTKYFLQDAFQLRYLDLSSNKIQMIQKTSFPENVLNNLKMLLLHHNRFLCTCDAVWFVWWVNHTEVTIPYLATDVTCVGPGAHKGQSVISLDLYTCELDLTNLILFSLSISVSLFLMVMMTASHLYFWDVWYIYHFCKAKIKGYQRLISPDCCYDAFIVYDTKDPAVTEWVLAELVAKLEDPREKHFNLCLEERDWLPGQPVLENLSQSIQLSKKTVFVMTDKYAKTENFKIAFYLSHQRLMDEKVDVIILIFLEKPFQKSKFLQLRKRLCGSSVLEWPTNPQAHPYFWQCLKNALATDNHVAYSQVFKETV
Outline: (§2)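 HEK293 cells stably transfected with hTLR7 or hTLR8 plus an NFκB-driven SEAP reporter, treated 24 h with compound over a μM range; SEAP secretion read out. EC50 as mean ± SD of three (TLR7) or four (TLR8) independent experiments.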

Toll-like receptor 8 = target: T3, Toll-like receptor 8 (Homo sapiens, UniProt Q9NR97); test: Agonist activity at human TLR8 expressed in HEK293 cells assessed as induction of NFKappaB activity after 24 hrs by SEAP reporter gene assay; outline: as §2
T3 sequence (Q9NR97 whole entry): T1 sequence (whole entry)

[4] = target: TLR7 and TLR8 (Homo sapiens) (UniProt Q9NYK1+Q9NR97); test: Agonist activity at TLR7/TLR8 in human PBMC assessed as IFN alpha level
Outline: (§3)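 IFNα secretion by hPBMCs across a μM dose range; MEC = lowest dose tested inducing cytokine, PC = dose giving highest level, PL = peak level at 10 μM. Data representative of one of three independent donors.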

[5] = target: T4, Toll-like receptor 7 (Homo sapiens) (UniProt Q9NYK1); test: Agonist activity at TLR7 in human PBMC assessed as IFNalpha stimulation at 10 uM; outline: as §3
T4 sequence (whole entry): T2 sequence (Q9NYK1 whole entry)

[6] = target: T1, Toll-like receptor 8 (Homo sapiens); test: Agonist activity at TLR8 in human PBMC assessed as TNFalpha level
Outline: (§4)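 TNFα secretion by hPBMCs across a μM dose range; MEC = lowest dose tested inducing cytokine, PC = dose giving highest level, PL = peak level at 10 μM. Data representative of one of three independent donors.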

[7] = target: T1, Toll-like receptor 8 (Homo sapiens); test: Agonist activity at TLR8 in human PBMC assessed as TNFalpha level at 10 uM; outline: as §4

Question: Which results are given for `CCC[C@H](C)Oc1nc(N)c2[nH]c(=O)n(CC3CCN(CCO)CC3)c2n1`?
Answer: fold change (FC) [1]: 1.5; Activity [2]: inactive; Activity [3]: inactive; EC50 (Toll-like receptor 7): 4.06 µM; EC50 (Toll-like receptor 8): 2140 nM; ECmax [4]: 0.08 µM; MEC [4]: 0.016 µM; Activity [5]: 4750 pg/mL; MEC [6]: 2 µM; Activity [7]: 10300 pg/mL
